The test system of series [1] is Primary HUVECs. Description: HUVEC proliferation without VEGF165. The series is classed as cell-based. To be noted: Homo sapiens, 72 h, read-out: IC50, cell proliferation. The gist of the method:
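HUVECs grown in F-12 with 10% FBS, 18 U/mL heparin and 30 μg/mL ECGS. Seeded at 10,000 cells/well in triplicate and left to adhere overnight, then starved 24 h in 0.1% FBS. Test compound at 0.8, 3, 11.8, 46.8 and […] in 0.1% FBS, with no VEGF165 added. MTS absorbance read at 490 nm after 72 h. IC50 = concentration halving absorbance versus control.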

The test system of the next series is A549. Description: Cancer cell proliferation assay. To be noted: Homo sapiens, A549, 72 h, read-out: IC50, cell proliferation. Format: cell-based.
The next series relates to MV-4-11. Description: Cancer cell proliferation assay. The note with it: Homo sapiens, MV4-11, 72 h, read-out: IC50, cell proliferation. Format: cell-based.
The subject of another series is A375. The series can be described thus: Cancer cell proliferation assay. Format: cell-based. To be noted: Homo sapiens, A-375, 72 h, read-out: IC50, cell proliferation.
In the next series the test system is BxPC-3. Description: Cancer cell proliferation assay. The series is classed as cell-based. The note with it: Homo sapiens, BXPC-3, 72 h, read-out: IC50, cell proliferation.
Series [2] concerns VEGF165-induced HUVEC cell lines. The series can be described thus: VEGF165-induced HUVEC proliferation. The note with it: Homo sapiens, 72 h, read-out: IC50, cell proliferation. The series is classed as cell-based.
Series [3] is described as follows: Body weight and tolerability in xenograft mice. Format: in vivo, mouse.
Series [4] has as its system microvessel density (CD31). Description: Microvessel density by CD31 immunofluorescent staining in xenograft models. The series is classed as in vivo, mouse. To be noted: for microvessel density (MVD), CD31 staining: mouse xenograft models. Summed up:
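Xenograft tumor paraffin sections (8 μm) rehydrated and treated 30 min in Tris/EDTA, then blocked with PBS/0.3% Triton X. Primary rabbit anti-mouse CD31 (1:100) at 4°C overnight. Secondary Alexa Fluor 488 goat anti-rabbit IgG (1:50) for 2 h. MVD quantified from fluorescence images: five slides, four ×200 fields each.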

The subject of another series is HCT-116. Description: Cancer cell proliferation assay. Format: cell-based. To be noted: Homo sapiens, HCT-116, 72 h, read-out: IC50, cell proliferation.
A further series deals with 786-O. The series can be described thus: Cancer cell proliferation assay. Format: cell-based. The note with it: Homo sapiens, 786-0, 72 h, read-out: IC50, cell proliferation.
Series [5] relates to VEGF165-induced Primary HUVECs. Description: VEGF165-induced HUVEC proliferation. The series is classed as cell-based. To be noted: Homo sapiens, 72 h, read-out: IC50, cell proliferation.
The subject of the next series is HT-29. The series can be described thus: Cancer cell proliferation assay. The series is classed as cell-based. To be noted: Homo sapiens, HT-29, 72 h, read-out: IC50, cell proliferation.
The subject of a further series is CNV lesions. The note with it: laser-induced CNV rat model; oral administration; cited from earlier work.
Series [6] deals with Primary HUVECs. The series can be described thus: In vitro HUVEC tube formation assay. The series is classed as cell-based, human. To be noted: at both 50 and 100 nM; VEGF165 30 ng/mL, 3 h.
A further series relates to ABCG2. To be noted: cited from earlier work.
A further series relates to MV-4-11 xenograft tumors. The series can be described thus: Mouse xenograft tumor growth. Format: in vivo. To be noted: oral. Summed up: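 Male athymic BALB/c nude mice, 6 weeks old, injected subcutaneously with 5 × 10⁶ MV-4-11 cells in the flank next to the right forelimb. […] Oral dosing at various doses for 3–4 weeks. Percent tumor growth inhibition calculated. Study repeated twice. Mean ± SD; ANOVA/t test.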

The target in a further series is PDGFRβ (Homo sapiens, UniProt P09619). The series can be described thus: KINOMEscan competition kinase binding assay.
The target in another series is FLT3 (Homo sapiens, UniProt P36888). Description: KINOMEscan competition kinase binding assay.
The conditions of series [7]: compared with other TKIs; cited from earlier work.
A further series relates to A549 xenograft tumors. The series can be described thus: Mouse xenograft tumor growth. The series is classed as in vivo. To be noted: dose-dependent (abstract only).
Another series relates to KDR, FLT3, and C-Kit. Description: KINOMEscan IC50 compared with sunitinib. Format: binding, human.
A further series relates to HT-29 xenograft tumors. Description: Mouse xenograft tumor growth. The series is classed as in vivo. The note with it: HT-29-cell-derived xenograft models; oral. Summed up:
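Two-step HT-29 xenograft in BALB/c nude mice. First, 5 × 10⁶ cells injected subcutaneously and grown to 100–300 mm³. Tumors then excised, minced into 1 mm³ pieces and implanted in the flank of new mice, then grown to 100–300 mm³. […] Oral dosing for 3–4 weeks. Percent tumor growth inhibition calculated. Study repeated once.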

For series [8], the system named is KDR phosphorylation of HUVECs. Description: VEGF-induced KDR phosphorylation of HUVECs. Format: cell-based, human. The note with it: Figure S1.
The next series addresses C-Kit (Homo sapiens, UniProt P10721). The series can be described thus: KINOMEscan competition kinase binding assay.
Series [9] relates to choroidal neovascularization. The series can be described thus: Matrigel-induced choroidal neovascularization model. The note with it: rat, days 10-20 after Matrigel injection, n = 6. Format: in vivo. The gist of the method: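 Rats anesthetized with ketamine (40 mg/kg IP) and xylazine (6 mg/kg IP), then given a subretinal injection of 1.2 μL Matrigel diluted 3:1 with PBS. Test compound at 10 or 30 mg/kg on days 10–20 after injection; controls untreated. Rats perfused with PBS, DiI and 4% paraformaldehyde. Eyes cut in 100 μm serial sections and viewed by confocal microscopy. CNV area = summed section width × thickness. Mean ± SD; ANOVA/t test.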

Molecules are shown by their SMILES. Bounds are passed on as bounds.

PDGFRβ, sequence (P09619 33-1106): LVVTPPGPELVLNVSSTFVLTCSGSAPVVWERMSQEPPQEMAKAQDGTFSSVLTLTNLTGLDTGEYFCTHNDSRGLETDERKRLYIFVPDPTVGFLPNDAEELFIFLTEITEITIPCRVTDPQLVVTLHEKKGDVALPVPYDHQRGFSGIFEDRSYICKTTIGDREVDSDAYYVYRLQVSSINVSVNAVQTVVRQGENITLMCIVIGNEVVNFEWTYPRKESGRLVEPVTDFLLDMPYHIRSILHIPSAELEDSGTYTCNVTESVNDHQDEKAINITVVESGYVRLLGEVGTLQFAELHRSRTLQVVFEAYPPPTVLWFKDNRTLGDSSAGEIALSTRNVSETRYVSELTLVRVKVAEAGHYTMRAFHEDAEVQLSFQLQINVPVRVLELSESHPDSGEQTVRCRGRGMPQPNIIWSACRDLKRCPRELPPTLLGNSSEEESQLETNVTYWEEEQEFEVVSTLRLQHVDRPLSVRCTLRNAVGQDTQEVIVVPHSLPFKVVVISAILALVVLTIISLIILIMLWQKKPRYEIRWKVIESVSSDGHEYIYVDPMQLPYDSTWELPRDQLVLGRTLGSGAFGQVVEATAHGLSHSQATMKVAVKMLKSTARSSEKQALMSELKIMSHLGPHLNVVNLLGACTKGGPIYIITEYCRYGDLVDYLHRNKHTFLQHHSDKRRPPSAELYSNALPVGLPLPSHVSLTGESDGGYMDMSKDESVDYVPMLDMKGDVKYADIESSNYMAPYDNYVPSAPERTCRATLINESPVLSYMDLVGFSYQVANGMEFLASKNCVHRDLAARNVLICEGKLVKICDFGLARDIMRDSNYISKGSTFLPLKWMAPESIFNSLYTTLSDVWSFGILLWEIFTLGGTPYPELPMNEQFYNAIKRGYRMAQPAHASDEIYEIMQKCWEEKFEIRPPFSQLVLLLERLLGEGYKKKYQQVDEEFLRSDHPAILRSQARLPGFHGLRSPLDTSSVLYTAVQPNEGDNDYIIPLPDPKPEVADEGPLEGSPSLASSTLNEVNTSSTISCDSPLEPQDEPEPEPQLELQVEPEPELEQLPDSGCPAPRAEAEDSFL
C-Kit, sequence (P10721 26-976): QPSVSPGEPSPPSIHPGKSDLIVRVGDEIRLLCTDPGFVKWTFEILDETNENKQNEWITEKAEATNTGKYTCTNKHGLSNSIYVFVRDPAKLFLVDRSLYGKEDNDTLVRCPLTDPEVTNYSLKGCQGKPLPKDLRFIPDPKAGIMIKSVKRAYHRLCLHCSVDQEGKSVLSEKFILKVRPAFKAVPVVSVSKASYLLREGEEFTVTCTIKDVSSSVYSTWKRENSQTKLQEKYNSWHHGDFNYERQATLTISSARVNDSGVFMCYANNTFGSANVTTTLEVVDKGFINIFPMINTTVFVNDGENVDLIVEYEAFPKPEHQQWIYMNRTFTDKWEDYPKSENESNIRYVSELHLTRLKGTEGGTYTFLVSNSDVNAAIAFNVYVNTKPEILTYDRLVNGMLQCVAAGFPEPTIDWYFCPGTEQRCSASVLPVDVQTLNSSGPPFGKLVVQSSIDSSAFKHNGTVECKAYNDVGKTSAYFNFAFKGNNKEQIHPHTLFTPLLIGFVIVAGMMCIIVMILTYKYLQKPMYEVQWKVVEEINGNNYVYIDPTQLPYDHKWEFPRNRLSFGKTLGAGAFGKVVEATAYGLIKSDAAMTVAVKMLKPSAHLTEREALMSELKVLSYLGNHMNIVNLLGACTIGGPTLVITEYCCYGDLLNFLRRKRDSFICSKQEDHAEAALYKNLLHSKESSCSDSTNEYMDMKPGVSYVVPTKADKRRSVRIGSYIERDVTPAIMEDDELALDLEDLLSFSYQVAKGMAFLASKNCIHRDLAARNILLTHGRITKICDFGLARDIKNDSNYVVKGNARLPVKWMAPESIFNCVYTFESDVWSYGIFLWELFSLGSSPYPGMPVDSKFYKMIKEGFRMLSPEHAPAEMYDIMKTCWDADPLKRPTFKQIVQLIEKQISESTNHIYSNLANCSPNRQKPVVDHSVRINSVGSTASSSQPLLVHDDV
FLT3, sequence (P36888 27-993): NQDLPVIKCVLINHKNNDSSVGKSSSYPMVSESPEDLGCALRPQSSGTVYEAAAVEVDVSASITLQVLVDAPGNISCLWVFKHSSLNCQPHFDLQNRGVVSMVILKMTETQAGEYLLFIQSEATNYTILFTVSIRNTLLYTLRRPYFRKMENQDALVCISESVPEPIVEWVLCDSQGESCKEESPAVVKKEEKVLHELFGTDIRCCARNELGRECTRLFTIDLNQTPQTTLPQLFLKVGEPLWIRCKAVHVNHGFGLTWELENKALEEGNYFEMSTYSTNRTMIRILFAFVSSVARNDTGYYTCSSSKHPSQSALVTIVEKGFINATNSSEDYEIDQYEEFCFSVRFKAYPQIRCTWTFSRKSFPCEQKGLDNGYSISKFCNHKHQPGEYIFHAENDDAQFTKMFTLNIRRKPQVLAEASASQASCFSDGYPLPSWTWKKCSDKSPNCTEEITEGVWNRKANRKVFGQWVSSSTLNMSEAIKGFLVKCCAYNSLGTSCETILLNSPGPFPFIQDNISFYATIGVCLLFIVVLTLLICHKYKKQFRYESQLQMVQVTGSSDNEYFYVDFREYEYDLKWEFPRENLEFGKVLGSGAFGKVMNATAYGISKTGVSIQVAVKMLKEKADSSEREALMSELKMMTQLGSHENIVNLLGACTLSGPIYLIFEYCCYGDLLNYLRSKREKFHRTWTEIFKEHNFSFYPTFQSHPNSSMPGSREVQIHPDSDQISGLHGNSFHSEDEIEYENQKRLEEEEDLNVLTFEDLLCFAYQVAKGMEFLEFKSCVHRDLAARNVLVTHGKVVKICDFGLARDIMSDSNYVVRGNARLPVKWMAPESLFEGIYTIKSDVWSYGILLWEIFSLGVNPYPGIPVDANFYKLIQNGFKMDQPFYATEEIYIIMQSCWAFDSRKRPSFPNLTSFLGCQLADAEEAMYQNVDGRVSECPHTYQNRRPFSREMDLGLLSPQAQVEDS

For `CN[C@@H]1C[C@H]2O[C@@](C)([C@@H]1OC)n1c3ccccc3c3c4c(c5c6ccccc6n2c5c31)C(=O)NC4` [Staurosporine, reference compound], the IC50 in the series on Primary HUVECs [1] turned out to be 0.00812 µM.

On to `CCN(CC)CCNC(=O)c1c(C)[nH]c(/C=C2\C(=O)Nc3ccc(F)cc32)c1C` [Sunitinib, reference compound], for which the IC50 amounted to 4.43 µM in the series with A549; 0.0148 µM in the series on MV-4-11; 2.88 µM with A375; 4.96 µM in the series on BxPC-3; 0.0398 µM in [2]; 2.52 µM with HCT-116. Also, the IC50 was determined as 6.04 µM in the series with 786-O, 0.0126 µM in series [5] and 4.42 µM in the series on HT-29. In addition, the body weight loss entry in series [3] (40 mg/kg qd) is “severe body weight loss”. In addition, the “microvessel density (MVD), CD31 staining” value in series [4] is on record as “significantly inhibited”.

Regarding `Cc1[nH]c(/C=C2\C(=O)Nc3ccc(F)cc32)c(C)c1C(=O)N[C@H]1CCN(C(=O)N(C)C)C1` [Vorolanib], the IC50 in the series on A549 was > 9 µM; on PDGFRβ it was 0.00013 µM; in the series on MV-4-11, 0.14 µM; with A375, > 9 µM; at FLT3 it was 0.00063 µM; with BxPC-3, > 9 µM. For the same compound, the IC50 in series [2] was 0.0641 µM; in the series with Primary HUVECs [1], > 2 µM; in the series on HCT-116 it was > 9 µM; on C-Kit, 0.00014 µM; in the series on 786-O, > 9 µM; in series [5], 0.0924 µM. In addition, the IC50 with HT-29 is > 9 µM. Also, in the series with CNV lesions, the CNV lesions result is “could reduce CNV lesions”. Also, in the series with Primary HUVECs [6], the “VEGF165-induced tube formation of HUVECs” value is recorded as “inhibited the VEGF165-induced tube formation of HUVECs, in vitro, with inhibitory strengths comparable with that of sunitinib”. Also, the “drug efflux function of ABCG2” value in the series on ABCG2 was “inhibition of the drug efflux function of ABCG2”. In addition, the tumor growth inhibition result in the series with MV-4-11 xenograft tumors (10 mg/kg bid) was “began to show significant inhibition”. Moreover, the tumor regression result with MV-4-11 xenograft tumors (80 mg/kg bid) is on record as “tumors completely disappeared”. Further, the half-life result in [7] is listed as “shorter half-life”. In addition, in series [7], the tissue accumulation result is reported as “limited tissue accumulation”. Also, the tumor growth entry with A549 xenograft tumors is on record as “inhibited tumor growth”. Further, the “body weight loss / toxicity” value in series [3] (orally administered vorolanib) is recorded as “no obvious body weight loss or other significant toxicity observed”. In the series on KDR, FLT3, and C-Kit, the “IC50 fold lower than those of sunitinib” value is given as 4.7- to 15.4 fold. Moreover, the efficacious dose in the series with HT-29 xenograft tumors was 40–160 mg/kg bid. The “microvessel density (MVD) inhibitory activity” value in [4] (high-dose vorolanib 160 mg/kg twice daily [bid]) was “comparable with sunitinib”. In addition, in [4], the “microvessel density (MVD), CD31 staining” value was “suppressed the MVD of the mouse in a dose-dependent manner”. Also, the “VEGF-induced KDR phosphorylation of HUVECs” value in series [8] is “inhibited the VEGF-induced KDR phosphorylation of HUVECs”. The results for the CNV area in [9] (10 mg/kg) and in series [9] (30 mg/kg) were 493.58 ± 317.17 × 10^3 μm^2 and 357.70 ± 276.97 × 10^3 μm^2, respectively.

The values are drawn from PMC8861424 (Molecular Therapy Oncolytics, 2022).
